Source: ChEMBL document CHEMBL4513216, “Probing the Open Global Health Chemical Diversity Library for Multistage-Active Starting Points for Next-Generation Antimalarials” (ACS Infect Dis, 2020)

experiment: Toxicity liver stage against HepG2, at 10uM; assay type: cell-based; set-up: test concentration 10 uM, cell line HepG2-A16-CD81EGFP; conditions: human, HepG2-A16-CD81EGFP cells; read-out: INHIBITION
Summary of the method: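 Uninfected HepG2-A16-CD81EGFP cells, 3 × 10^3 per well, 1536-well, plated on prespotted compound at 10 μM final, parasite-free screening media added to match infected plates; puromycin 10 μM positive, DMSO 0.5% negative; run in parallel with 48 h PbLuc assay at 37 °C, 5% CO2; viability by CellTiter-Glo luminescence, normalized to controls.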

| Structure (SMILES) | cytotoxicity at 10 µM [%] |
| --- | --- |
| CNC(=O)Nc1cc(-c2ccccc2C)nn1CCO | 7 |
| O[C@H]1CC[C@@H](Cc2cc(-c3ccc(F)cc3)on2)O[C@@H]1CNCC1CC1 | -6.4 |
| O=S(=O)(NC[C@H]1C[C@@H]2CCN1C[C@@H]2CN1CCCCC1)c1ccccc1 | -4.32 |
| CC1CN(c2ncccc2C(=O)Nc2cccc3c2CCCC3)CCN1 (stereo not drawn) | 4.65 |
| CN(C)C(=O)CNC(=O)c1ccc2c(-c3nccs3)noc2c1 | 7.19 |
| Cc1cccc(NC(=O)N2CCn3cnc(COCC4CC4)c3C2)c1 | 3.83 |
| CC(=O)N1CCC2(C1)c1ccccc1S(=O)(=O)N2CCC(C)C (stereo not drawn) | -9.11 |
| Cc1ccc(C(=O)N2C[C@H]3CN(Cc4csc(C)n4)C[C@H]3C2)cn1 | -143 |
| Cc1nc(CN2C(=O)C[C@@H]3[C@@H]2CCN3S(=O)(=O)C2CC2)cs1 | -124 |
| COCC1CC2(CCN(C(=O)c3ccc(F)cc3C)CC2)CO1 (stereo not drawn) | -108 |
| O=C1CC(c2cccs2)Cc2nc(O)c(C(=O)N3CCCC3)cc21 (stereo not drawn) | -3.96 |
| Cn1nc(CNC(=O)C2COc3ccccc3O2)cc1C1CC1 (stereo not drawn) | 7.52 |
| Cc1cc(OCc2ccc(C(=O)O)s2)ccc1Cl | 12.2 |
| O=C(NC1CCCCC1)c1nnc2ccc(N3CCOCC3)cc2n1 | 5.97 |
| CC(=O)Oc1ccnc(C(F)(F)F)c1C(C)=O | -11.4 |
| O=C(c1cc(-c2cccs2)cs1)N1CCSCC1 | 10.4 |
| O=C(Nc1ccc2c(c1)OCCO2)c1ccc(=O)[nH]n1 | 18.1 |
| Fc1ccc2[nH]c3c(c2c1)CCN1C(c2ccncc2)N2CCC31CC2 (stereo not drawn) | 4.67 |
| Cc1nccnc1C1CCN(C2CCCC2O)CC1 (stereo not drawn) | -1.35 |
| CCN1CCCC1CNCc1cc2ccccc2[nH]c1=O (stereo not drawn) | 1.78 |
| Cc1ccc(=O)n(CC2(O)CCN(Cc3ccoc3)CC2)n1 | -24.2 |
| Cc1nc(CC(=O)N2CCN(C)CC2c2ccccc2)cs1 (stereo not drawn) | 3.49 |
| COCCNC(=O)N1CCN(C(C)C(=O)NC2CCCC2)CC1 (stereo not drawn) | 1.16 |

| Structure (SMILES) | cytotoxicity at 10 µM [%] |
| --- | --- |
| CCCC1CCCN(C(=O)CNC(=O)c2ccoc2C)CC1 (stereo not drawn) | 4 |
| CC(NCCCn1ccnc1)c1ccc(N2CCOC2=O)cc1 (stereo not drawn) | -8.48 |
| CNS(=O)(=O)c1cc(C(=O)NC2COc3ccccc3C2)ccc1OC (stereo not drawn) | 18.9 |
| Cc1c(NCCO)cccc1OC1CCCC1 | 3.1 |
| CCOC(=O)C1(O)CCN(C(=O)Nc2ccc(CC)cc2)CC1 | -130 |
| Cc1nc2n(n1)CC(Nc1nc(C(F)(F)F)nc3ccccc13)CC2 (stereo not drawn) | -0.978 |
| CCN(CC)S(=O)(=O)CC(=O)Nc1ccsc1 | -2.77 |
| COC(=O)[C@@H]1C[C@@H](O)CN1Cc1ccn(-c2ccc(F)cc2)n1 | -5.17 |
| O=C1CCN(C(=O)NCC(c2ccccc2)c2ccccc2)CCN1 | -1.44 |
| CC(C)NC(=O)N1CCC[C@H]1C(=O)NCCCc1cccc(F)c1 | 4.27 |
| CCc1[nH]nc(NC(=O)c2ccc(Cl)cn2)c1C | -9.69 |
| O=C(NC1CC1)C(c1ccccc1)N1CCN(Cc2ccc(Cl)s2)CC1 (stereo not drawn) | 4.46 |
| CN1CCN(C(=O)c2cc(C#N)cn2C)c2ccccc2C1 | 5.45 |
| Cc1nc2n(n1)CC(NCc1nc3ccccc3o1)CC2 (stereo not drawn) | -0.608 |
| CC(NC(=O)Nc1ccncc1)c1ccc2c(c1)CC(=O)N2 (stereo not drawn) | -5.76 |
| CCC(C)NC(=O)c1ccc(CNC(=O)CCC(C)C)cc1 (stereo not drawn) | 2.27 |
| NC(=O)CN1CCC(NC2CCCCc3ccccc32)CC1 (stereo not drawn) | -7.86 |
| CCC(C)(C)NCc1nc(C(C)(C)NC(=O)OC(C)(C)C)no1 | 2.35 |
| Cc1noc(CN(C)CC2CCN(CCO)CC2)n1 | 5.82 |
| CCCC(C(=O)NC1CCN(S(C)(=O)=O)CC1)c1ccccc1 (stereo not drawn) | -1.38 |
| COCCNC(=O)Nc1ccn(-c2cccc(C(F)(F)F)c2)n1 | -1.94 |
| CN(CCOc1ccc(Br)cc1)Cc1cscn1 | 5.25 |
| CS(=O)(=O)CCCSCc1ccc(Br)c(F)c1 | 4.64 |

| Structure (SMILES) | cytotoxicity at 10 µM [%] |
| --- | --- |
| COc1ccccc1-c1cc(NC(=O)CC2CCS(=O)(=O)C2)[nH]n1 (stereo not drawn) | -113 |
| O=C1N(CC2CC2)C2(CCSCC2)NC12CCCC2 | -150 |
| Cc1ccc(CNCc2cccc3cccnc23)c(OC2CCOC2)c1 (stereo not drawn) | 1.42 |
| Cc1nc(NC(=O)CCOCC(F)(F)F)ccc1Br | 6.27 |
| CCC1CN(C(=O)c2cnc(-c3ccccc3)s2)CCO1 (stereo not drawn) | -2.63 |
| COc1ccc(C(=O)Nc2ccc3c(c2)C(=O)NC3)cc1Br | 3.53 |
| Cc1noc(C)c1CS(=O)(=O)CC(=O)N1c2ccccc2CC1C (stereo not drawn) | 3.53 |
| Cc1nc(C2(NCc3c(C)nn(C)c3N3CCOCC3)CCC2)no1 | 4.98 |
| Cc1cc(CS(=O)(=O)NC2CCCCC2)on1 | 2.92 |
| COc1ccc(C2CCCN2C(=O)c2ccnc(NC3CC3)c2)cc1 (stereo not drawn) | 3.07 |
| CC(NCc1ccc(OCc2nccn2C)cc1)c1cccnc1 (stereo not drawn) | -4.47 |
| CNC(=O)NC(=O)CCN1CCOC(c2ccc(Br)cc2)C1 (stereo not drawn) | -2.42 |
| Cc1nn(C)cc1C(=O)N1CCC(CSc2ccccc2)C1 (stereo not drawn) | 2.84 |
| CC(C)(CNc1ccc2ccc(F)cc2n1)NS(C)(=O)=O | -7.04 |
| CN(CC(O)C1CC1)C(=O)Nc1ccc(F)c(-n2cccc2)c1 (stereo not drawn) | 2.2 |
| CCc1nc(CNc2ccc(F)cc2I)no1 | 3.36 |
| CCN1CCCC1CN(CCN(C)C)S(=O)(=O)c1cccc(C#N)c1 (stereo not drawn) | -12.1 |
| CCN1CCC(CC(=O)NCC(O)c2ccc3ccccc3c2)CC1 (stereo not drawn) | -5.26 |
| COc1ccc(-c2cc(C3CC3)c(C#N)c(N)n2)cc1F | -2.84 |
| O=C1CCCN1C1CCCN(CCn2cc(Cl)cn2)C1 (stereo not drawn) | -0.626 |
| COc1ccc2ncn(Cc3ncc[nH]3)c(=O)c2c1 | -11 |
| CCn1ncnc1C(C)Nc1cc(C2CCNCC2)nc(C)n1 (stereo not drawn) | -6.77 |
| Cc1ccc(-c2noc(C(O)CC(C)C)n2)nn1 (stereo not drawn) | -7.72 |

| Structure (SMILES) | cytotoxicity at 10 µM [%] |
| --- | --- |
| CC(C)(NC(=O)c1coc(COc2cccc(F)c2)n1)C(N)=O | -136 |
| CCOCCC(=O)NCC1COc2c(cccc2OC)C1 (stereo not drawn) | -142 |
| CNC(=O)c1nc(CN2CCOC(Cc3ccc(F)cc3)C2)no1 (stereo not drawn) | -2.28 |
| Cn1cc(C(=O)N2CC[C@@]3(O)CCN(C(=O)C4CCC4)C[C@H]3C2)cn1 | -140 |
| Cc1cnccc1NCCNC1CCN(CC(C)C)CC1 | -10 |
| CCc1nc(C)c([C@H]2CN(C)C[C@@H]2C(=O)Nc2ccc(OC)nc2)[nH]1 | -3.59 |
| Cc1ccc2nc(CN(C)Cc3[nH]nc4c3CCC4)[nH]c2c1C | 2.74 |
| COc1cc2[nH]c(=O)c(CN3CCCC3C)cc2c(OC)c1OC (stereo not drawn) | -7.74 |
| Cc1ccc2nc(CN3CCCCC3CCN3CCOCC3)cn2c1 (stereo not drawn) | 3.28 |
| CN(C)c1ncc2c(n1)CCCC2NC(=O)C1CC1 (stereo not drawn) | 4.07 |
| CCc1ncc2c(n1)CN(c1cc(NCCO)nc(N)n1)C2 | -4.49 |
| Cc1ccccc1C(CNc1ncnc2c1CCNCC2)N(C)C (stereo not drawn) | 21.5 |
| Cc1cc(CN2CCC(CNC(=O)C3(c4ccccc4)CC3)C2)[nH]n1 (stereo not drawn) | -145 |
| Cc1cc2ccccc2n1CCC(=O)N1CCCC(O)(CN(C)C)CC1 (stereo not drawn) | -1.88 |
| CS(=O)(=O)N1CCCCC1CCc1ccc(O)cc1 (stereo not drawn) | -0.311 |
| Cc1nc(NCCC23CCCN2CCC3)cc(C2CCCNC2)n1 (stereo not drawn) | 7.98 |
| CSCCC(=O)NCc1cc2n(n1)CCN(C(=O)N(C)C)C2 | -5.77 |
| CNc1cc(-c2nc(CCN3CCCC3=O)no2)ccn1 | 7.46 |
| CCCc1nc(C(=O)N(C)Cc2cc(CC)no2)cs1 | 6.75 |
| CC(C)Nc1ncc(CN2C[C@@H](CN3CCC(O)CC3)[C@@H](CO)C2)cn1 | 18.5 |
| Cc1ccc(NC2CCN(C(=O)CCc3ccsc3)CC2)nn1 | 4.3 |
| CCOCC(O)CN1CCN(C(=O)c2cc(C)ccc2F)CC1 (stereo not drawn) | 5.71 |
| CC(Cn1cccn1)NCc1nc(-c2ccccn2)no1 (stereo not drawn) | -5.17 |

| Structure (SMILES) | cytotoxicity at 10 µM [%] |
| --- | --- |
| COCc1nc(C(=O)NS(=O)(=O)c2ccc(Cl)cc2F)cs1 | 8.13 |
| O=C(c1cccnc1N1CCOCC1)N1CCCC(n2cccn2)C1 (stereo not drawn) | 0.985 |
| Cc1ccc(CC(=O)N2CCC(Nc3cccnn3)CC2)s1 | -7.01 |
| Cn1c(NCC(O)c2ccc(F)cc2)c(C#N)c(=O)n(C)c1=O (stereo not drawn) | -7.57 |
| Cc1ncccc1CNCC1CCN(CCO)CC1 | -22.5 |
| Cc1nc(CN(C)C2CCN(CCCc3ccccc3)C2)no1 (stereo not drawn) | -16.1 |
| Cc1cnn(CC2CCCN2C(=O)c2c(F)cccc2Cl)c1 (stereo not drawn) | -29.1 |
| Cc1cnn(CC2CCCCN2Cc2nccn2CC(F)(F)F)c1 (stereo not drawn) | -13.7 |
| Cc1oc(C)c(C(=O)N2CCN(Cc3cscn3)CC2)c1C | -10.6 |
| Cc1csc(CNC(=O)N(C)Cc2ccc3c(c2)OCCO3)n1 | 5.38 |
| CCOc1ccccc1-c1noc(CN2CCN(CCOC)CC2)n1 | -4.9 |
| CCC(O)CN(CC(=O)NC(=O)NC1CC1)c1ccccc1 (stereo not drawn) | -2.48 |
| O=C(CSc1ccc(F)cc1)NS(=O)(=O)c1ccc2c(c1)OCCO2 | -29.1 |
| CC(C)(C)c1ncc(C(=O)NCCNC(=O)c2ccccc2)s1 | -8.08 |
| CCc1nc(CN2CCCC(NCc3nnc(C4CC4)o3)C2)no1 (stereo not drawn) | -5.73 |
| c1ccc(CN2CC[C@H]3CO[C@H](CNc4ncccn4)[C@H]3C2)cc1 | -5.87 |
| CN1C[C@@H]2CN(Cc3ccsc3)CCC[C@]2(C(=O)O)C1 | -141 |
| CCN1CCc2[nH]nc(C(=O)N3CCCC3C)c2C1 (stereo not drawn) | -4.9 |
| Cc1cccnc1N1CC2(CCN(Cc3cccnc3)C2)C1 | -8.13 |
| O=c1c(=CS(=O)(=O)Nc2ccccc2)[nH]c(=O)n2cccc12 | 0.458 |
| O=C(C1CCOCC1)N1C[C@@H]2CC[C@H]1CN(C1Cc3ccccc3C1)C2 | -0.317 |
